Dynein transport: dynein cargo transport inhibition; 3617.4 mouse cells, GR-EGFP nuclear translocation imaging; test concentration mostly 20 µM; stimulated with dexamethasone, 1 µM; hits give low values; z-score, hits read low; 0.47% of 220,000 active;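 active = plate z-score of nuclear minus cytoplasmic receptor signal below a set negative limit, without overly bright fluorescence or cell loss, cut at about -3.5 in these data, passing the limit was not always enough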;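 note: z-score of nuclear minus cytoplasmic ring GR-EGFP intensity difference per well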
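Buffer or medium: tet-free, stripped-serum medium; Also added: dexamethasone, 1.0 µM final; Technique: high-content fluorescence imaging after fixation; Times: 48 h induction, 1 h compound, 30 min dex at 37 °C; Read-out: per-cell GR-EGFP intensity, nucleus versus surrounding cytoplasmic ring, well-averaged.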
HSV augment: increases HSV replication in cells | maximum fold increase | 0.005% of 220,000 active | HSV replication augmentation in cells, fold increase | AID 1956; in the data active = maximum fold increase above about 1.5; tested in PC3 cells
Furin inh: human furin inhibition. P09958. purified furin, fluorogenic substrate cleavage. inhibition, % at 20 µM or 30 µM. 0.061% of 220,000 active. AID 463115; in the data active = inhibition above about 25%
Target sequence (P09958 108-714 limits assumed): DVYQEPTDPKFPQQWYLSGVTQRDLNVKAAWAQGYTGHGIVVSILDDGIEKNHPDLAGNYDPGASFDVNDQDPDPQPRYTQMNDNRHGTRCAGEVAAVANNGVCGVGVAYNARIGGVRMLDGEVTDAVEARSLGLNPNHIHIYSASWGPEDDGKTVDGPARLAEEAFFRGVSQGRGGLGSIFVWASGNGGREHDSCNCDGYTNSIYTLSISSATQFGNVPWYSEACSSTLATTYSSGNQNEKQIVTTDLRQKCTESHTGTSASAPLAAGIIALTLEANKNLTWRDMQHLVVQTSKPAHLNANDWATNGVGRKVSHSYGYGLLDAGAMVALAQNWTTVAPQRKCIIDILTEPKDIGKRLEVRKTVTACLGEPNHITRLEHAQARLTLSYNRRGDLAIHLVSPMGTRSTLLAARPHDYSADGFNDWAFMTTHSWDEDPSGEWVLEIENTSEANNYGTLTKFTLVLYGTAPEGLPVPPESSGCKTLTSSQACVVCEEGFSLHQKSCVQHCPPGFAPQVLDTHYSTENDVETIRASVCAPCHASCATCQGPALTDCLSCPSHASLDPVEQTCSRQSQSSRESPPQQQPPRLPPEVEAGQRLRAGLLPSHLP
TNF necrop inh: TNF-alpha cell death inhibition in Jurkat FADD-/- cells. 0.068% of 220,000 active. AID 463075. Jurkat FADD-/- TNF necroptosis rescue, ATP luminescence, 24 h; 0 = TNF only, 100 = no-TNF cells. activation (protection from cell death), % at 10 µM;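 active = activation, meaning protection from cell death, of at least 50% relative to plate controls; inactive = activation below 50%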;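 note: necroptosis triggered by 40 ng/mL TNF-alpha added together with compound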
zVAD death inh: blocks zVAD induced death of L929 cells; 0.38% of 220,000 active; AID 1377; viability rescue, % at 10 µM; L929 zVAD necroptosis rescue, ATP luminescence, 24 h; with zVAD 60 µM;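 active = activation, scaled between plate controls, above about 75%, limit read from the data; inactive = activation under that limit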;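 note: 0% = zVAD with DMSO and 100% = DMSO alone without zVAD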
Autophagy mod: alters autophagy in cells; MEF GFP-LC3 puncta imaging; test concentration mostly 10 µM; calls only at 10 µM (by protocol); 0.98% of 190,000 active; AID 463193;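 active = percentage of spot-positive cells more than 3 SD above its plate mean, without a fluorescence outlier flag or 80% toxicity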;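 note: spot-positive cell cutoff set from DMSO-treated cells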
An asterisk follows results filed as active. Compounds with a hit are over-represented: about 1.8% of the library has one in this group of screens.

For O=c1nc(/C=C/c2ccc(O)c(O)c2)oc2ccccc12 the results were Dynein transport 1.6, HSV augment inactive, Furin inh 0, TNF necrop inh -12 and zVAD death inh 2.
Screening COCCNC(=O)C(C(=O)c1ccc(F)cc1)n1cc(C)ccc1=O (stereo not given) returned Dynein transport -0.14, HSV augment inactive, Furin inh -16, TNF necrop inh 0, zVAD death inh 1 and Autophagy mod inactive.
CCOC(=O)NC(c1ccc(C(C)C)cc1)C(Cl)(Cl)Cl (stereo not given) was read as Dynein transport 2.4, HSV augment inactive, Furin inh 0, TNF necrop inh 0, zVAD death inh 1 and Autophagy mod inactive.
`CN(C)CC(C)(C)CNS(=O)(=O)c1ccc(Cl)s1` gave Dynein transport 0.091, HSV augment inactive, Furin inh -20, TNF necrop inh 1, zVAD death inh 0 and Autophagy mod inactive.
Screening CCCCC1(Cc2ccc(OC)c([N+](=O)[O-])c2)C(=O)N(c2ccccc2)N(c2ccccc2)C1=O returned Dynein transport 0.72, HSV augment inactive, Furin inh -21, TNF necrop inh -4, zVAD death inh 0 and Autophagy mod inactive.
Screening C=CCn1c(Oc2cc(C)ccc2C)nc2c1c(=O)n(C)c(=O)n2C returned Dynein transport 0.74, HSV augment inactive, Furin inh -2, TNF necrop inh -2, zVAD death inh 0 and Autophagy mod active.
`COc1ccccc1Cn1cccc1C=O` gave Dynein transport -0.51, HSV augment inactive, Furin inh -14, TNF necrop inh 0, zVAD death inh 4 and Autophagy mod active.
COC(=O)CSc1nc2cc(C)ccc2cc1C#N was read as Dynein transport -0.66, HSV augment inactive, Furin inh -25, TNF necrop inh 0, zVAD death inh 1 and Autophagy mod inactive.
`COc1ccc(C2CC(c3ccc4ccccc4c3OC(C)=O)=NN2C(C)=O)cc1` (stereo not given) gave Dynein transport -0.41, HSV augment inactive, Furin inh -16, TNF necrop inh 2 and zVAD death inh 0.
`Nc1ncccc1OCc1ccc(Cl)c(Cl)c1` gave Dynein transport -0.5, HSV augment inactive, Furin inh 4, TNF necrop inh 1 and zVAD death inh 0.
`O=C(c1ccc2c3c(cccc13)CC2)C1CCCN(Cc2ccccn2)C1` (stereo not given) gave Dynein transport -0.73, HSV augment inactive, Furin inh -35, TNF necrop inh 4, zVAD death inh -1 and Autophagy mod inactive.
O=[N+]([O-])c1ccc(-c2ccc(/C=N/Nc3nc(N4CCCC4)nc(N4CCCC4)n3)o2)cc1 was read as Dynein transport 2.5, HSV augment inactive, Furin inh -27, TNF necrop inh -15, zVAD death inh 2 and Autophagy mod active.
For CCN(CC)CC1CCCCN1CC(=O)N1c2ccccc2C(=O)Nc2cccnc21 (stereo not given) the results were HSV augment inactive.
For N#Cc1ccc(-c2ccco2)nc1SCC(=O)c1ccc(Cl)cc1 the results were Dynein transport -1.4, HSV augment inconclusive, Furin inh -1, TNF necrop inh 0, zVAD death inh -1 and Autophagy mod active.
`COc1ccc(C(=O)Nc2ccc(SC(F)F)cc2)cc1` gave Dynein transport -0.069, HSV augment inactive, Furin inh -1, TNF necrop inh -1, zVAD death inh 4 and Autophagy mod inactive.
`CCN(CC)CCN(C)c1ccc(N2C(=O)C3CC=CCC3C2=O)cc1[N+](=O)[O-]` (stereo not given) gave Dynein transport 0.03, HSV augment inactive, Furin inh -20, TNF necrop inh 1, zVAD death inh 5 and Autophagy mod active.
Nc1ccc(N2CCN(c3ccc(Cl)c(Cl)c3)CC2)cc1 was read as Dynein transport 1.6, HSV augment inactive, Furin inh -12, TNF necrop inh -5, zVAD death inh 0 and Autophagy mod active.
`N=c1c2c(-c3ccccc3)c(-c3ccccc3)n(Cc3ccco3)c2ncn1CCCn1ccnc1` gave Dynein transport -0.29, Furin inh -17, TNF necrop inh -13, zVAD death inh -1 and Autophagy mod inactive.
Screening CC(/C=N/NC(=O)c1cc(-c2cccnc2)nc2c1c(C)nn2-c1ccccc1)=C\c1ccccc1 returned Dynein transport 0.81, HSV augment inactive, Furin inh -2, TNF necrop inh -7, zVAD death inh 1 and Autophagy mod active.
`Cc1ccc(C)c(N(CC(=O)N/N=C/c2ccc(-c3ccc([N+](=O)[O-])cc3)o2)S(=O)(=O)c2ccccc2)c1` gave Dynein transport 0.56, HSV augment inactive, Furin inh -11, TNF necrop inh -3, zVAD death inh 1 and Autophagy mod active.
For Oc1ccccc1/C=N/Nc1cccc2cccnc12 the results were Dynein transport -0.58, HSV augment inactive, Furin inh -11, TNF necrop inh -8, zVAD death inh 1 and Autophagy mod active.
Screening CCCc1nc([N+](=O)[O-])c(S(=O)(=O)c2ccccc2)n1CC(C)C returned Dynein transport 1.3, HSV augment inactive, Furin inh -21, TNF necrop inh -5, zVAD death inh 0 and Autophagy mod inactive.
Screening Cc1ccccc1NNC(=O)C(=O)NNc1ccccc1C returned Dynein transport 0.27, HSV augment inactive, Furin inh -7, TNF necrop inh -1 and zVAD death inh -1.
`CCOc1ccc(N=C2NC(=O)S/C2=C\c2ccc(N(C)C)cc2)cc1` gave Dynein transport -0.46, Furin inh -11, TNF necrop inh -7, zVAD death inh 0 and Autophagy mod active.
For Cc1ccc(C(C(=O)NCc2ccccc2)N(Cc2cccs2)C(=O)c2ccc3c(c2)OCCO3)cc1 (stereo not given) the results were Dynein transport -1.6, HSV augment inactive, Furin inh -21, TNF necrop inh -5, zVAD death inh 0 and Autophagy mod active.
Screening CC1CCCCN1CCNC(=O)Cn1nc(-c2ccccc2)ccc1=O (stereo not given) returned Dynein transport -0.69, HSV augment inactive, Furin inh -6, TNF necrop inh 0, zVAD death inh 0 and Autophagy mod active.
COC(=O)c1sccc1NC(=O)c1ccc(Cl)s1 was read as Dynein transport 0.15, HSV augment inactive, Furin inh -15, TNF necrop inh -2, zVAD death inh 0 and Autophagy mod inactive.
Screening CCC1COC(c2cccn2Cc2ccccc2Cl)=N1 (stereo not given) returned Dynein transport 1.1, HSV augment inactive, Furin inh -16, TNF necrop inh 1, zVAD death inh -1 and Autophagy mod active.

Assay outcomes as filed in PubChem BioAssay.
